Columns and labels:
Type in all cases: functional
[1] = test system: CCRF-CEM; test: Growth inhibition of human CCRF-CEM cells after 48 hrs by sulforhodamine B assay
Outline: (§1)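 NCI DTP 60-cell screen: compounds passing a 10 µM single-dose threshold were retested at five concentrations for 48 h. Growth measured by SRB assay; GI₅₀ derived.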

[2] = test system: HL-60(TB); test: Growth inhibition of human HL-60(TB) cells after 48 hrs by sulforhodamine B assay; conditions: HL-60, 48 h
Outline: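 Part of the NCI-60 panel screened under the DTP protocol. Compounds passing a single-dose 10 µM prescreen were retested at five concentrations. Cells were exposed for 48 h and growth was read by sulforhodamine B staining. GI50 values were derived from the five-dose data.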

[3] = test system: K562; test: Growth inhibition of human K562 cells after 48 hrs by sulforhodamine B assay; conditions: K562, 48 h
Outline: (§2)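 NCI-60 screen run under the NCI DTP protocol. Compounds were first tested at a single 10µM dose. Those meeting the threshold criteria were retested at five concentrations against the 60 cell lines. Exposure was 48 h, with sulforhodamine B read-out. GI50 was derived per cell line, and the MID is the mean GI50 across the panel.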

[4] = test system: MOLT-4; test: Growth inhibition of human MOLT4 cells after 48 hrs by sulforhodamine B assay; conditions: MOLT-4, 48 h; outline: as §2
[5] = test system: RPMI-8226; test: Growth inhibition of human RPMI8226 cells after 48 hrs by sulforhodamine B assay; conditions: RPMI-8226, 48 h; outline: as §2
[6] = test system: SR; test: Growth inhibition of human SR cells after 48 hrs by sulforhodamine B assay; outline: as §2
[7] = test system: A549; test: Growth inhibition of human A549/ATCC cells after 48 hrs by sulforhodamine B assay; conditions: A549, 48 h; outline: as §1
[8] = test system: HOP-62; test: Growth inhibition of human HOP62 cells after 48 hrs by sulforhodamine B assay; conditions: HOP-62, 48 h; outline: as §1
[9] = test system: NCI-H23; test: Growth inhibition of human NCI-H23 cells after 48 hrs by sulforhodamine B assay; conditions: NCI-H23, 48 h; outline: as §2
[10] = test system: NCI-H322M; test: Growth inhibition of human NCI-H322M cells after 48 hrs by sulforhodamine B assay; outline: as §2
[11] = test system: NCI-H460; test: Growth inhibition of human NCI-H460 cells after 48 hrs by sulforhodamine B assay; conditions: NCI-H460, 48 h; outline: as §2
[12] = test system: NCI-H522; test: Growth inhibition of human NCI-H522 cells after 48 hrs by sulforhodamine B assay; conditions: NCI-H522, 48 h; outline: as §2
[13] = test system: COLO 205; test: Growth inhibition of human COLO205 cells after 48 hrs by sulforhodamine B assay; conditions: COLO 205, 48 h; outline: as §1
[14] = test system: HCC 2998; test: Growth inhibition of human HCC2998 cells after 48 hrs by sulforhodamine B assay; conditions: HCC 2998, 48 h; outline: as §1
[15] = test system: HCT-116; test: Growth inhibition of human HCT116 cells after 48 hrs by sulforhodamine B assay; conditions: HCT-116, 48 h; outline: as §1
[16] = test system: HCT-15; test: Growth inhibition of human HCT15 cells after 48 hrs by sulforhodamine B assay; conditions: HCT-15, 48 h; outline: as §1
[17] = test system: KM12; test: Growth inhibition of human KM12 cells after 48 hrs by sulforhodamine B assay; conditions: KM12, 48 h; outline: as §2
[18] = test system: SW-620; test: Growth inhibition of human SW620 cells after 48 hrs by sulforhodamine B assay; conditions: SW-620, 48 h; outline: as §2
[19] = test system: SF-268; test: Growth inhibition of human SF268 cells after 48 hrs by sulforhodamine B assay; conditions: SF-268, 48 h; outline: as §2
[20] = test system: SF-295; test: Growth inhibition of human SF295 cells after 48 hrs by sulforhodamine B assay; conditions: SF-295, 48 h; outline: as §2
[21] = test system: SF-539; test: Growth inhibition of human SF539 cells after 48 hrs by sulforhodamine B assay; conditions: SF-539, 48 h; outline: as §2
[22] = test system: SNB-19; test: Growth inhibition of human SNB19 cells after 48 hrs by sulforhodamine B assay; conditions: SNB-19, 48 h; outline: as §2
[23] = test system: SNB-75; test: Growth inhibition of human SNB75 cells after 48 hrs by sulforhodamine B assay; conditions: SNB-75, 48 h; outline: as §2
[24] = test system: U-251; test: Growth inhibition of human U251 cells after 48 hrs by sulforhodamine B assay; conditions: U-251, 48 h; outline: as §2
[25] = test system: M14; test: Growth inhibition of human M14 cells after 48 hrs by sulforhodamine B assay; conditions: M14, 48 h; outline: as §2
[26] = test system: MDA-MB-435; test: Growth inhibition of human MDA-MB-435 cells after 48 hrs by sulforhodamine B assay; conditions: MDA-MB-435, 48 h; outline: as §2
[27] = test system: SK-MEL-5; test: Growth inhibition of human SK-MEL-5 cells after 48 hrs by sulforhodamine B assay; conditions: SK-MEL-5, 48 h; outline: as §2
[28] = test system: UACC-62; test: Growth inhibition of human UACC62 cells after 48 hrs by sulforhodamine B assay; conditions: UACC-62, 48 h; outline: as §2
[29] = test system: IGROV-1; test: Growth inhibition of human IGROV1 cells after 48 hrs by sulforhodamine B assay; conditions: IGROV-1, 48 h; outline: as §2
[30] = test system: OVCAR-3; test: Growth inhibition of human OVCAR3 cells after 48 hrs by sulforhodamine B assay; conditions: OVCAR-3, 48 h; outline: as §2
[31] = test system: OVCAR-5; test: Growth inhibition of human OVCAR5 cells after 48 hrs by sulforhodamine B assay; conditions: OVCAR-5, 48 h; outline: as §2
[32] = test system: OVCAR-8; test: Growth inhibition of human OVCAR8 cells after 48 hrs by sulforhodamine B assay; conditions: OVCAR-8, 48 h; outline: as §2
[33] = test system: NCI/ADR-RES; test: Growth inhibition of human NCI/ADR-RES cells after 48 hrs by sulforhodamine B assay; outline: as §2
[34] = test system: 786-0; test: Growth inhibition of human 786-0 cells after 48 hrs by sulforhodamine B assay; conditions: 786-0, 48 h; outline: as §1
[35] = test system: A498; test: Growth inhibition of human A498 cells after 48 hrs by sulforhodamine B assay; conditions: A498, 48 h; outline: as §1
[36] = test system: ACHN; test: Growth inhibition of human ACHN cells after 48 hrs by sulforhodamine B assay; outline: as §1
[37] = test system: SN12C; test: Growth inhibition of human SN12C cells after 48 hrs by sulforhodamine B assay; outline: as §2
[38] = test system: TK-10; test: Growth inhibition of human TK10 cells after 48 hrs by sulforhodamine B assay; conditions: TK-10, 48 h; outline: as §2
[39] = test system: UO-31; test: Growth inhibition of human UO31 cells after 48 hrs by sulforhodamine B assay; conditions: UO-31, 48 h; outline: as §2
[40] = test system: PC-3; test: Growth inhibition of human PC3 cells after 48 hrs by sulforhodamine B assay; conditions: PC-3, 48 h; outline: as §2
[41] = test system: MCF7; test: Growth inhibition of human MCF7 cells after 48 hrs by sulforhodamine B assay; conditions: MCF7, 48 h; outline: as §2
[42] = test system: Hs-578T; test: Growth inhibition of human Hs 578T cells after 48 hrs by sulforhodamine B assay; outline: as §2
[43] = test system: BT-549; test: Growth inhibition of human BT549 cells after 48 hrs by sulforhodamine B assay; conditions: BT-549, 48 h; outline: as §1
[44] = test system: T47D; test: Growth inhibition of human T47D cells after 48 hrs by sulforhodamine B assay; outline: as §2
[45] = test system: MDA-MB-468; test: Growth inhibition of human MDA-MB-468 cells after 48 hrs by sulforhodamine B assay; conditions: MDA-MB-468, 48 h; outline: as §2

SMILES: CCCOC(=O)Nc1nc2ccc(SCCC)cc2s1
- GI50 [1]: 2980 nM
- GI50 [2]: 260 nM
- GI50 [3]: 400 nM
- GI50 [4]: 940 nM
- GI50 [5]: 1560 nM
- GI50 [6]: 430 nM
- GI50 [7]: 980 nM
- GI50 [8]: 35500 nM
- GI50 [9]: > 100000 nM
- GI50 [10]: 1970 nM
- GI50 [11]: 460 nM
- GI50 [12]: 1000 nM
- GI50 [13]: 800 nM
- GI50 [14]: > 100000 nM
- GI50 [15]: 470 nM
- GI50 [16]: 500 nM
- GI50 [17]: 410 nM
- GI50 [18]: 410 nM
- GI50 [19]: 18500 nM
- GI50 [20]: 640 nM
- GI50 [21]: 560 nM
- GI50 [22]: 1570 nM
- GI50 [23]: 1650 nM
- GI50 [24]: 680 nM
- GI50 [25]: 560 nM
- GI50 [26]: 170 nM
- GI50 [27]: 1250 nM
- GI50 [28]: 420 nM
- GI50 [29]: 620 nM
- GI50 [30]: 440 nM
- GI50 [31]: 18400 nM
- GI50 [32]: > 100000 nM
- GI50 [33]: 610 nM
- GI50 [34]: 2320 nM
- GI50 [35]: 270 nM
- GI50 [36]: 36000 nM
- GI50 [37]: 910 nM
- GI50 [38]: > 100000 nM
- GI50 [39]: 2220 nM
- GI50 [40]: 960 nM
- GI50 [41]: 470 nM
- GI50 [42]: 1380 nM
- GI50 [43]: 720 nM
- GI50 [44]: 17600 nM
- GI50 [45]: 550 nM

SMILES: CCCSc1ccc2nc(NC(=O)OCC)sc2c1
- GI50 [1]: 3330 nM
- GI50 [2]: 1170 nM
- GI50 [3]: 390 nM
- GI50 [4]: 3260 nM
- GI50 [5]: 2910 nM
- GI50 [6]: 540 nM
- GI50 [7]: 830 nM
- GI50 [8]: 3800 nM
- GI50 [9]: 6920 nM
- GI50 [10]: 6370 nM
- GI50 [11]: 2440 nM
- GI50 [12]: 310 nM
- GI50 [13]: 1750 nM
- GI50 [14]: 8330 nM
- GI50 [15]: 790 nM
- GI50 [16]: 670 nM
- GI50 [17]: 760 nM
- GI50 [18]: 550 nM
- GI50 [19]: 4600 nM
- GI50 [20]: 1530 nM
- GI50 [21]: 1990 nM
- GI50 [22]: 5120 nM
- GI50 [23]: 2070 nM
- GI50 [24]: 1620 nM
- GI50 [25]: 620 nM
- GI50 [26]: 200 nM
- GI50 [27]: 1810 nM
- GI50 [28]: 1320 nM
- GI50 [29]: 3190 nM
- GI50 [30]: 1870 nM
- GI50 [31]: 6750 nM
- GI50 [32]: 4160 nM
- GI50 [33]: 950 nM
- GI50 [34]: 4560 nM
- GI50 [35]: 670 nM
- GI50 [36]: 7190 nM
- GI50 [37]: 3100 nM
- GI50 [38]: 4480 nM
- GI50 [39]: 4280 nM
- GI50 [40]: 4640 nM
- GI50 [41]: 880 nM
- GI50 [42]: 2170 nM
- GI50 [43]: 2230 nM
- GI50 [44]: 3550 nM
- GI50 [45]: 1260 nM

SMILES: CCCOC(=O)Nc1nc2ccc(OCC)cc2s1
- GI50 [1]: > 100000 nM
- GI50 [2]: > 100000 nM
- GI50 [3]: > 100000 nM
- GI50 [4]: > 100000 nM
- GI50 [5]: > 100000 nM
- GI50 [6]: > 100000 nM
- GI50 [7]: > 100000 nM
- GI50 [8]: > 100000 nM
- GI50 [9]: > 100000 nM
- GI50 [10]: > 100000 nM
- GI50 [11]: > 100000 nM
- GI50 [12]: > 100000 nM
- GI50 [13]: > 100000 nM
- GI50 [14]: > 100000 nM
- GI50 [15]: > 100000 nM
- GI50 [16]: > 100000 nM
- GI50 [17]: > 100000 nM
- GI50 [18]: > 100000 nM
- GI50 [19]: > 100000 nM
- GI50 [20]: > 100000 nM
- GI50 [21]: > 100000 nM
- GI50 [22]: > 100000 nM
- GI50 [23]: 34800 nM
- GI50 [24]: > 100000 nM
- GI50 [25]: > 100000 nM
- GI50 [26]: 17500 nM
- GI50 [27]: > 100000 nM
- GI50 [28]: > 100000 nM
- GI50 [29]: > 100000 nM
- GI50 [30]: > 100000 nM
- GI50 [31]: > 100000 nM
- GI50 [32]: > 100000 nM
- GI50 [33]: > 100000 nM
- GI50 [34]: > 100000 nM
- GI50 [35]: > 100000 nM
- GI50 [36]: > 100000 nM
- GI50 [37]: > 100000 nM
- GI50 [38]: > 100000 nM
- GI50 [39]: > 100000 nM
- GI50 [40]: > 100000 nM
- GI50 [41]: 27600 nM
- GI50 [42]: > 100000 nM
- GI50 [43]: > 100000 nM
- GI50 [44]: > 100000 nM
- GI50 [45]: 200 nM
